Results as given in BindingDB's records for doi:10.1016/j.bmcl.2018.12.060 (Yanbian University College of Pharmacy, 2019).

biological target: Hypoxia-inducible factor 1-alpha (Homo sapiens, UniProt Q16665); experiment: Inhibition of HIF1alpha transcriptional activity in human Hep3B cells after 24 hrs in hypoxic condition by HRE-dual luciferase reporter gene assay
Summary of the method: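 Hep3B cells transiently co-transfected with pGL3-HRE-luciferase and pRL-CMV, after 24 h incubated under hypoxia with or without compound; luciferase activity measured after 24 h, ursolic acid as positive control; mean ± SD of three independent experiments.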

Sequence of Hypoxia-inducible factor 1-alpha (Q16665 whole entry): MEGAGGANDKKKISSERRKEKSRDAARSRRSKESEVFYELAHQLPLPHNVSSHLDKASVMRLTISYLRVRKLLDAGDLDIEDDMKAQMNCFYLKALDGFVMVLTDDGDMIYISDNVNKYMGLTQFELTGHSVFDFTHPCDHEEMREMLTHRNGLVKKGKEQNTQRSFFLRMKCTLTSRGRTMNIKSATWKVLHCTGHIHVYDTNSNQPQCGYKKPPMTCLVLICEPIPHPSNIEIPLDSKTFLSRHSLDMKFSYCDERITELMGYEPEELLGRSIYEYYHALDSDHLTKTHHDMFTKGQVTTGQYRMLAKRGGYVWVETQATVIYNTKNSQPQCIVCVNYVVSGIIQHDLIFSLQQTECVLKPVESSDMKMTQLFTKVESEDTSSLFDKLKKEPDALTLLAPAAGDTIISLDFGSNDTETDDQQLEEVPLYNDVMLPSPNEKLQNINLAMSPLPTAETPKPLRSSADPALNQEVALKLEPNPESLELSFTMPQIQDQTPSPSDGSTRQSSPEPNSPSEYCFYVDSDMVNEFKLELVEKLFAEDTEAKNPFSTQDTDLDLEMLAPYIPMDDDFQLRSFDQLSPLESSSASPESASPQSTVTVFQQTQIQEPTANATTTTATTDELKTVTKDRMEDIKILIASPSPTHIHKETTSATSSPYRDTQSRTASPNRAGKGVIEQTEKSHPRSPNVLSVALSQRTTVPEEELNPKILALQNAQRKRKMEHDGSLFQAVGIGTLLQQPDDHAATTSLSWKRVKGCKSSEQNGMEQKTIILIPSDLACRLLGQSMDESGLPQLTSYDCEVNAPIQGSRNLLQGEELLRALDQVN

Row | IC50 [µM] | SMILES
1 | 13.3 | C[C@H]1[C@H](C)CC[C@]2(C(=O)OCc3c(Cl)cccc3Cl)CC[C@]3(C)C(=CC[C@@H]4[C@@]5(C)CC/C(=N\NC(=N)N)C(C)(C)[C@@H]5CC[C@]43C)[C@H]12
2 | > 100 | C[C@H]1[C@H](C)CC[C@]2(C(=O)O)CC[C@]3(C)C(=CC[C@@H]4[C@@]5(C)CC(=C\c6ccccc6Br)/C(=N\NC(=N)N)C(C)(C)[C@@H]5CC[C@]43C)[C@H]12
3 | > 100 | C[C@H]1[C@H](C)CC[C@]2(C(=O)O)CC[C@]3(C)C(=CC[C@@H]4[C@@]5(C)CC/C(=N\NC(=N)N)C(C)(C)[C@@H]5CC[C@]43C)[C@H]12
4 | 88.8 | C[C@H]1[C@H](C)CC[C@]2(C(=O)O)CC[C@]3(C)C(=CC[C@@H]4[C@@]5(C)CC/C(=N\NC(N)=S)C(C)(C)[C@@H]5CC[C@]43C)[C@H]12
5 | 6.7 | COC(=O)[C@]12CC[C@@H](C)[C@H](C)[C@H]1C1=CC[C@@H]3[C@@]4(C)CC/C(=N\NC(=N)N)C(C)(C)[C@@H]4CC[C@@]3(C)[C@]1(C)CC2
6 | > 100 | CCOC(=O)[C@]12CC[C@@H](C)[C@H](C)[C@H]1C1=CC[C@@H]3[C@@]4(C)CC/C(=N\NC(=N)N)C(C)(C)[C@@H]4CC[C@@]3(C)[C@]1(C)CC2
7 | 30.3 | C[C@H]1[C@H](C)CC[C@]2(C(=O)OCc3cccc(Cl)c3)CC[C@]3(C)C(=CC[C@@H]4[C@@]5(C)CC/C(=N\NC(=N)N)C(C)(C)[C@@H]5CC[C@]43C)[C@H]12
8 | 10.3 | Cc1ccc(COC(=O)[C@]23CC[C@@H](C)[C@H](C)[C@H]2C2=CC[C@@H]4[C@@]5(C)CC/C(=N\NC(=N)N)C(C)(C)[C@@H]5CC[C@@]4(C)[C@]2(C)CC3)cc1
9 | > 100 | C[C@H]1[C@H](C)CC[C@]2(C(=O)O)CC[C@]3(C)C(=CC[C@@H]4[C@@]5(C)CC(=C\c6ccccc6Cl)/C(=N\NC(=N)N)C(C)(C)[C@@H]5CC[C@]43C)[C@H]12
10 | > 100 | C[C@H]1[C@H](C)CC[C@]2(C(=O)O)CC[C@]3(C)C(=CC[C@@H]4[C@@]5(C)CC(=C\c6cccc(Cl)c6)/C(=N\NC(=N)N)C(C)(C)[C@@H]5CC[C@]43C)[C@H]12
11 | > 100 | C[C@H]1[C@H](C)CC[C@]2(C(=O)O)CC[C@]3(C)C(=CC[C@@H]4[C@@]5(C)CC(=C\c6ccc(F)cc6)/C(=N\NC(=N)N)C(C)(C)[C@@H]5CC[C@]43C)[C@H]12
12 | 75.4 | C[C@H]1[C@H](C)CC[C@]2(C(=O)O)CC[C@]3(C)C(=CC[C@@H]4[C@@]5(C)CC(=C\c6cccc(Br)c6)/C(=N\NC(=N)N)C(C)(C)[C@@H]5CC[C@]43C)[C@H]12
13 | > 100 | C[C@H]1[C@H](C)CC[C@]2(C(=O)O)CC[C@]3(C)C(=CC[C@@H]4[C@@]5(C)CC(=C\c6c(Cl)cccc6Cl)/C(=N\NC(=N)N)C(C)(C)[C@@H]5CC[C@]43C)[C@H]12
14 | > 100 | Cc1ccc(/C=C2\C[C@]3(C)[C@H]4CC=C5[C@@H]6[C@@H](C)[C@H](C)CC[C@]6(C(=O)O)CC[C@@]5(C)[C@]4(C)CC[C@H]3C(C)(C)\C2=N\NC(=N)N)cc1
15 | > 100 | C[C@H]1[C@H](C)CC[C@]2(C(=O)O)CC[C@]3(C)C(=CC[C@@H]4[C@@]5(C)CC(=C\c6ccco6)/C(=N\NC(=N)N)C(C)(C)[C@@H]5CC[C@]43C)[C@H]12
16 | 22.8 | C[C@H]1[C@H](C)CC[C@]2(C(=O)O)CC[C@]3(C)C(=CC[C@@H]4[C@@]5(C)CC(=C\c6cccs6)/C(=N\NC(=N)N)C(C)(C)[C@@H]5CC[C@]43C)[C@H]12
17 | > 100 | CCCCCOC(=O)[C@]12CC[C@@H](C)[C@H](C)[C@H]1C1=CC[C@@H]3[C@@]4(C)CC/C(=N\NC(=N)N)C(C)(C)[C@@H]4CC[C@@]3(C)[C@]1(C)CC2
18 | 37.8 | C[C@H]1[C@H](C)CC[C@]2(C(=O)O)CC[C@]3(C)C(=CC[C@@H]4[C@@]5(C)CC(=C\c6ccccc6)/C(=N\NC(=N)N)C(C)(C)[C@@H]5CC[C@]43C)[C@H]12
19 | > 100 | C[C@H]1[C@H](C)CC[C@]2(C(=O)O)CC[C@]3(C)C(=CC[C@@H]4[C@@]5(C)CC(=C\c6cccc7ccccc67)/C(=N\NC(=N)N)C(C)(C)[C@@H]5CC[C@]43C)[C@H]12
20 | 21.1 | C[C@H]1[C@H](C)CC[C@]2(C(=O)OCc3ccc(Cl)cc3)CC[C@]3(C)C(=CC[C@@H]4[C@@]5(C)CC/C(=N\NC(=N)N)C(C)(C)[C@@H]5CC[C@]43C)[C@H]12
21 | 90.4 | C[C@H]1[C@H](C)CC[C@]2(C(=O)O)CC[C@]3(C)C(=CC[C@@H]4[C@@]5(C)CC(=C\c6ccc(Cl)cc6Cl)/C(=N\NC(=N)N)C(C)(C)[C@@H]5CC[C@]43C)[C@H]12
22 | 13.3 | C[C@H]1[C@H](C)CC[C@]2(C(=O)O)CC[C@]3(C)C(=CC[C@@H]4[C@@]5(C)CC/C(=N\NC(N)=O)C(C)(C)[C@@H]5CC[C@]43C)[C@H]12
23 | 40.5 | C[C@H]1[C@H](C)CC[C@]2(C(=O)OCc3ccc(Cl)cc3Cl)CC[C@]3(C)C(=CC[C@@H]4[C@@]5(C)CC/C(=N\NC(=N)N)C(C)(C)[C@@H]5CC[C@]43C)[C@H]12
24 | > 100 | C[C@H]1[C@H](C)CC[C@]2(C(=O)O)CC[C@]3(C)C(=CC[C@@H]4[C@@]5(C)CC(=C\c6cccc(F)c6)/C(=N\NC(=N)N)C(C)(C)[C@@H]5CC[C@]43C)[C@H]12
25 | > 100 | C[C@H]1[C@H](C)CC[C@]2(C(=O)O)CC[C@]3(C)C(=CC[C@@H]4[C@@]5(C)CC(=C\c6ccc([N+](=O)[O-])cc6)/C(=N\NC(=N)N)C(C)(C)[C@@H]5CC[C@]43C)[C@H]12
26 | > 100 | C[C@H]1[C@H](C)CC[C@]2(C(=O)O)CC[C@]3(C)C(=CC[C@@H]4[C@@]5(C)CC(=C\c6ccccc6F)/C(=N\NC(=N)N)C(C)(C)[C@@H]5CC[C@]43C)[C@H]12
27 | > 100 | C[C@H]1[C@H](C)CC[C@]2(C(=O)O)CC[C@]3(C)C(=CC[C@@H]4[C@@]5(C)CC[C@H](O)C(C)(C)[C@@H]5CC[C@]43C)[C@H]12 [3beta-hydroxyurs-12-en-28-oic acid]
